According to PMC8359310 (British Journal of Clinical Pharmacology, 2020):
pIC50, pKi: −log10 of the molar value. Blank lines part the entries; values can stand above or below the molecule they belong to.

Columns and labels:
[1] = Capmatinib plasma concentrations in DDI and post‐DDI phase; type: in vivo, human; conditions: 400 mg twice daily
[2] = system: MET‐dysregulated advanced solid tumours; assay: Antitumour activity by Investigator's assessment per RECIST 1.1; type: in vivo, human
Procedure, shortened: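 Adults (≥18 years) with refractory MET-dysregulated advanced solid tumours (amplification with gene copy number ≥4 by FISH or qPCR, IHC intensity +3 in ≥50% of tumour cells, or exon 14 deletion mutation). Test compound given orally at 400 mg twice daily, then continued on 21-day cycles. Investigator-read CT every 6 weeks. Patients stopping for other reasons were followed until progression, new therapy or death.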

[3] = Estimated maximum luminal concentration in the gut; parameters: species or system human; conditions: therapeutic dose 400 mg twice daily; dose/250 mL
[4] = Safety assessments; type: in vivo, human
[5] = system: breast cancer resistant protein (BCRP); assay: In vitro inhibition of transporter BCRP by capmatinib; type: in vitro ADME; conditions: 400 mg twice daily
[6] = system: OATP1B3; conditions: read-out: Ki for OATP1B3; in vitro; ref data on file; cited from earlier work
[7] = cited from earlier work
[8] = system: p‐glycoprotein (P‐gp); conditions: in vitro, cited from earlier work
[9] = system: breast cancer resistant protein (BCRP); conditions: in vitro, cited from earlier work
[10] = one of the capmatinib studies; ref data on file; cited from earlier work
[11] = target: organic anion transporting polypeptide (OATP) 1B1; conditions: read-out: Ki for OATP1B1; in vitro; ref data on file; cited from earlier work
[12] = Clinical DDI study: plasma pharmacokinetics of probe drugs; conditions: for increase of AUCinf on coadministration of capmatinib / increase of AUClast on coadministration of capmatinib / increase of Cmax on coadministration of capmatinib: compared to probe drug alone; for AUC(0-inf) / AUC(0-t) / Cmax / half-life / Tmax: human, in vivo; for AUC(0-inf): AUCinf; for AUC(0-t): AUClast; for half-life: T1/2, geo‐mean (geo‐CV%); for Tmax: median (min, max); for AUCinf geo‐mean ratio (90% CI) / AUClast geo‐mean ratio (90% CI) / Cmax geo‐mean ratio (90% CI): probe drug + capmatinib vs probe drug alone
[13] = regardless of study drug relationship
[14] = adjusted geo‐mean, probe drug + capmatinib, linear mixed effects model
[15] = adjusted geo‐mean, probe drug alone, linear mixed effects model
[16] = geo‐mean (geo‐CV%), probe drug + capmatinib 400 mg twice daily, Day 22, plasma
[17] = geo‐mean (geo‐CV%), probe drug alone, Day 1, plasma
[18] = probe drug + capmatinib 400 mg twice daily, Day 22

Structure (SMILES): CNC(=O)c1ccc(-c2cnc3ncc(Cc4ccc5ncccc5c4)n3n2)cc1F [capmatinib]
- geometric mean predose concentration ([1]; Cycle 2 Day 1 (post‐DDI phase)): 529 ng/mL
- geometric mean predose concentration ([1]; Day 22 (DDI phase)): 407 ng/mL
- concentration at 2 h ([1]; human, oral): 3960 ng/mL
- Best overall response: Progressive disease (PD) ([2]; all patients n = 32): 17 (53.1) n (%)
- Best overall response: Unknown ([2]; all patients n = 32): 7 (21.9) n (%)
- complete response (CR) or partial response (PR) ([2]; all patients n = 32): No patient
- disease control rate (CR + PR + SD) ([2]; in vivo): 25%
- patients with PD as best overall response ([2]; in vivo): 53.1%
- patients with stable disease as best overall response ([2]; in vivo): 25%
- patients with unknown response ([2]; in vivo): 21.9%
- estimated maximum luminal concentration in the gut [3]: approximately 3880 μM
- patients with AEs leading to study drug discontinuation ([4]; all events grade 3/4): 9.4%
- patients with treatment‐related AEs ([4]; all grades): 78.1%
- treatment‐related asthenia, patients ([4]; all grades): 18.8%
- treatment‐related dyspepsia, patients ([4]; all grades): 15.6%
- treatment‐related nausea, patients ([4]; all grades): 34.4%
- treatment‐related peripheral oedema, patients ([4]; all grades): 12.5%
- treatment‐related vomiting, patients ([4]; all grades): 34.4%
- nausea leading to dose adjustment or dose interruption, patients ([4]; both Grade ≤2): 6.3%
- alterations in the electrocardiograph ([4]; in vivo): No clinically relevant alterations
- on‐treatment deaths ([4]; in vivo): 18.8%
- on‐treatment deaths due to AE (respiratory tract infection) ([4]; in vivo): 3.1%
- on‐treatment deaths due to AEs with disease progression as contributing reason ([4]; in vivo): 9.4%
- on‐treatment deaths due to disease progression ([4]; in vivo): 6.3%
- other treatment‐related SAEs: anaemia, abdominal pain and malaise, each ([4]; in vivo): 1 patient
- patients who died during the study ([4]; in vivo): 25.0%
- patients with AEs requiring dose adjustment or study drug interruption ([4]; in vivo): 40.6%
- patients with treatment‐related Grade 3/4 AEs ([4]; in vivo): 25.0%
- patients with treatment‐related SAEs ([4]; in vivo): 12.5%
- treatment‐related Grade 3/4 vomiting, patients ([4]; in vivo): 6.3%
- treatment‐related SAE vomiting, patients ([4]; in vivo): 9.4%
- Abdominal pain upper, Grade 3/4 [4, 13]: 0 n (%)
- Abdominal pain upper, all grades [4, 13]: 4 (12.5) n (%)
- Abdominal pain, Grade 3/4 [4, 13]: 1 (3.1) n (%)
- Abdominal pain, all grades [4, 13]: 3 (9.4) n (%)
- Anaemia, Grade 3/4 [4, 13]: 3 (9.4) n (%)
- Anaemia, all grades [4, 13]: 7 (21.9) n (%)
- Asthenia, Grade 3/4 [4, 13]: 2 (6.3) n (%)
- Asthenia, all grades [4, 13]: 14 (43.8) n (%)
- Back pain, Grade 3/4 [4, 13]: 1 (3.1) n (%)
- Back pain, all grades [4, 13]: 6 (18.8) n (%)
- Blood albumin decreased, Grade 3/4 [4, 13]: 1 (3.1) n (%)
- Blood albumin decreased, all grades [4, 13]: 2 (6.3) n (%)
- Candida infection, Grade 3/4 [4, 13]: 0 n (%)
- Candida infection, all grades [4, 13]: 2 (6.3) n (%)
- Constipation, Grade 3/4 [4, 13]: 0 n (%)
- Constipation, all grades [4, 13]: 13 (40.6) n (%)
- Cough, Grade 3/4 [4, 13]: 0 n (%)
- Cough, all grades [4, 13]: 5 (15.6) n (%)
- Decreased appetite, Grade 3/4 [4, 13]: 1 (3.1) n (%)
- Decreased appetite, all grades [4, 13]: 7 (21.9) n (%)
- Depression, Grade 3/4 [4, 13]: 0 n (%)
- Depression, all grades [4, 13]: 2 (6.3) n (%)
- Diarrhoea, Grade 3/4 [4, 13]: 1 (3.1) n (%)
- Diarrhoea, all grades [4, 13]: 6 (18.8) n (%)
- Dyspepsia, Grade 3/4 [4, 13]: 0 n (%)
- Dyspepsia, all grades [4, 13]: 7 (21.9) n (%)
- Dyspnoea, Grade 3/4 [4, 13]: 2 (6.3) n (%)
- Dyspnoea, all grades [4, 13]: 6 (18.8) n (%)
- Fatigue, Grade 3/4 [4, 13]: 0 n (%)
- Fatigue, all grades [4, 13]: 4 (12.5) n (%)
- Headache, Grade 3/4 [4, 13]: 0 n (%)
- Headache, all grades [4, 13]: 2 (6.3) n (%)
- Hypotension, Grade 3/4 [4, 13]: 1 (3.1) n (%)
- Hypotension, all grades [4, 13]: 2 (6.3) n (%)
- Increased blood bilirubin, Grade 3/4 [4, 13]: 1 (3.1) n (%)
- Increased blood bilirubin, all grades [4, 13]: 5 (15.6) n (%)
- Lymphocyte count decreased, Grade 3/4 [4, 13]: 1 (3.1) n (%)
- Lymphocyte count decreased, all grades [4, 13]: 2 (6.3) n (%)
- Nausea, Grade 3/4 [4, 13]: 2 (6.3) n (%)
- Nausea, all grades [4, 13]: 18 (56.3) n (%)
- Oedema peripheral, Grade 3/4 [4, 13]: 0 n (%)
- Oedema peripheral, all grades [4, 13]: 9 (28.1) n (%)
- Pulmonary embolism, Grade 3/4 [4, 13]: 3 (9.4) n (%)
- Pulmonary embolism, all grades [4, 13]: 3 (9.4) n (%)
- Pyrexia, Grade 3/4 [4, 13]: 1 (3.1) n (%)
- Pyrexia, all grades [4, 13]: 8 (25.0) n (%)
- Rash, Grade 3/4 [4, 13]: 0 n (%)
- Rash, all grades [4, 13]: 2 (6.3) n (%)
- Respiratory tract infection, Grade 3/4 [4, 13]: 1 (3.1) n (%)
- Respiratory tract infection, all grades [4, 13]: 5 (15.6) n (%)
- Total adverse events, Grade 3/4 [4, 13]: 18 (56.3) n (%)
- Total adverse events, all grades [4, 13]: 32 (100) n (%)
- Urinary tract infection, Grade 3/4 [4, 13]: 0 n (%)
- Urinary tract infection, all grades [4, 13]: 3 (9.4) n (%)
- Vertigo, Grade 3/4 [4, 13]: 0 n (%)
- Vertigo, all grades [4, 13]: 2 (6.3) n (%)
- Vitamin K decreased, Grade 3/4 [4, 13]: 1 (3.1) n (%)
- Vitamin K decreased, all grades [4, 13]: 3 (9.4) n (%)
- Vomiting, Grade 3/4 [4, 13]: 2 (6.3) n (%)
- Vomiting, all grades [4, 13]: 13 (40.6) n (%)
- Weight decreased, Grade 3/4 [4, 13]: 0 n (%)
- Weight decreased, all grades [4, 13]: 2 (6.3) n (%)
- anaemia, Grade 3/4, patients [4, 13]: 9.4%
- anaemia, all grades, patients [4, 13]: 21.9%
- asthenia, Grade 3/4, patients [4, 13]: 6.3%
- asthenia, all grades, patients [4, 13]: 43.8%
- constipation, all grades, patients [4, 13]: 40.6%
- decreased appetite, all grades, patients [4, 13]: 21.9%
- dyspepsia, all grades, patients [4, 13]: 21.9%
- dyspnoea, Grade 3/4, patients [4, 13]: 6.3%
- nausea, Grade 3/4, patients [4, 13]: 6.3%
- nausea, all grades, patients [4, 13]: 56.3%
- patients with Grade 3/4 AEs [4, 13]: 56.3%
- patients with Grade 3/4 SAEs [4, 13]: 40.6%
- patients with SAEs of any grade [4, 13]: 53.1%
- peripheral oedema, all grades, patients [4, 13]: 28.1%
- pulmonary embolism, Grade 3/4, patients [4, 13]: 9.4%
- pyrexia, all grades, patients [4, 13]: 25%
- vomiting, Grade 3/4, patients [4, 13]: 6.3%
- vomiting, all grades, patients [4, 13]: 40.6%
- enrolled patients who experienced at least 1 AE ([4]; regardless of study drug relationship, 32 enrolled): 32 patients
- serum creatinine change ([4]; some subjects, none clinically relevant or reported as AE): low‐grade creatinine increase
- maximum luminal gut concentration relative to Ki for BCRP [5]: > 300 fold
- pKi [6]: 5.28
- steady state expected to be reached by ([7]; consecutive twice daily dosing): ≤ 3 days
- time to maximum plasma concentration (Tmax) ([7]; oral administration): 1 to 2 h
- pIC50 ([8]; read-out: IC50 for inhibition of P‐gp): 4.92
- pKi ([8]; read-out: Ki for P‐gp, ref data on file): 4.92
- pIC50 ([9]; read-out: IC50 for inhibition of BCRP): 4.79
- pKi ([9]; read-out: Ki for BCRP, ref data on file): 5.09
- cystatin C level following capmatinib treatment [10]: No change
- pKi [11]: 5.29

- increase of AUCinf on coadministration of capmatinib [12]: 47%
- increase of AUClast on coadministration of capmatinib [12]: 63%
- increase of Cmax on coadministration of capmatinib [12]: 74%
- AUC(0-inf) [12, 14]: 32.9 ng·h/mL
- AUC(0-inf) [12, 15]: 22.4 ng·h/mL
- AUC(0-t) [12, 14]: 23.8 ng·h/mL
- AUC(0-t) [12, 15]: 14.6 ng·h/mL
- AUC(0-t) [12, 16]: 23.8 ng·h/mL
- AUC(0-t) [12, 17]: 14.6 ng·h/mL
- Cmax [12, 15]: 1.12 ng/mL
- Cmax [12, 17]: 1.12 ng/mL
- half-life [12, 18]: 61.4 h
- half-life ([12]; probe drug alone, Day 1): 47 h
- Tmax ([12]; probe drug alone, Day 1): 1.07 h
Structure (SMILES): C[C@H]1O[C@@H](O[C@H]2[C@@H](O)C[C@H](O[C@H]3[C@@H](O)C[C@H](O[C@H]4CC[C@@]5(C)[C@H](CC[C@@H]6[C@@H]5C[C@@H](O)[C@]5(C)[C@@H](C7=CC(=O)OC7)CC[C@]65O)C4)O[C@@H]3C)O[C@@H]2C)C[C@H](O)[C@@H]1O [digoxin]
- T1/2 ([7]; healthy subjects with normal renal function): 36 to 48 h
- time of peak serum concentrations ([7]; oral administration): 1 to 3 h

- increase of AUCinf on coadministration of capmatinib [12]: 108%
- increase of AUClast on coadministration of capmatinib [12]: 103%
- increase of Cmax on coadministration of capmatinib [12]: 204%
- AUC(0-inf) [12, 14]: 156 ng·h/mL
- AUC(0-inf) [12, 15]: 75.2 ng·h/mL
- AUC(0-t) [12, 14]: 144 ng·h/mL
- AUC(0-t) [12, 15]: 71 ng·h/mL
- AUC(0-t) [12, 16]: 144 ng·h/mL
- AUC(0-t) [12, 17]: 71 ng·h/mL
- Cmax [12, 14]: 23.5 ng/mL
- Cmax [12, 15]: 7.72 ng/mL
- Cmax [12, 16]: 23.5 ng/mL
- Cmax [12, 17]: 7.72 ng/mL
- half-life ([12]; probe drug alone, Day 1): 22 h
- Tmax [12, 18]: 1.55 h
- Tmax ([12]; probe drug alone, Day 1): 2.04 h
- AUCinf geo‐mean ratio (90% CI) [12]: 2.08 (1.56, 2.76)
- AUClast geo‐mean ratio (90% CI) [12]: 2.03 (1.61, 2.56)
- Cmax geo‐mean ratio (90% CI) [12]: 3.04 (2.36, 3.92)
- AUCinf geo‐mean ratio (90% CI) ([12]; listed as Rosuvastatin): 2.08 (1.56–2.76)
- AUClast geo‐mean ratio (90% CI) ([12]; listed as Rosuvastatin): 2.03 (1.61–2.56)
- Cmax geo‐mean ratio (90% CI) ([12]; listed as Rosuvastatin): 3.04 (2.36–3.92)
Structure (SMILES): CC(C)c1nc(N(C)S(C)(=O)=O)nc(-c2ccc(F)cc2)c1/C=C/[C@@H](O)C[C@@H](O)CC(=O)O [rosuvastatin]
